Source: ChEMBL document CHEMBL1123866, “Benzimidazole derivatives with atypical antiinflammatory activity” (J Med Chem, 1987)

test system: Rattus norvegicus; experiment: Anti-inflammatory activity (% inhibition of paw swelling)in rat adjuvant arthritis model at 25 mg/kg oral dose; type: functional; settings: not given
Procedure, shortened: (§1)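 Rats, ten per group, were dosed orally with a suspension in 1% acacia in distilled water, starting immediately after adjuvant injection and then once daily for 14 days in total. Foot volume of the noninjected hind paw was measured by mercury displacement to the lateral malleolus 24 h after the final dose. Percent inhibition of swelling was calculated against untreated arthritic controls.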

| SMILES | inhibition in vivo at 25 mg/kg [%] |
| --- | --- |
| Cc1ccc2[nH]c(S(=O)(=O)C(F)(F)C(F)(F)F)nc2c1 | 8 |
| CCc1ccc2[nH]c(S(=O)(=O)CC(F)(F)F)nc2c1 | 34 |
| O=S(=O)(CC(F)(F)F)c1nc2cc(C(F)(F)F)ccc2[nH]1 | 0 |
| CCCc1ccc2[nH]c(S(=O)(=O)CC(F)(F)F)nc2c1 | 0 |
| O=S(=O)(CC(F)(F)F)c1nc2cc(Cl)ccc2[nH]1 | 28 |
| Cc1cc2[nH]c(S(=O)(=O)CC(F)(F)F)nc2cc1F | 44 |
| O=S(=O)(CC(F)(F)F)c1nc2cc(F)ccc2[nH]1 | 43 |
| O=S(=O)(CC(F)(F)F)c1nc2cc(Cl)c(Cl)cc2[nH]1 | 24 |
| O=S(=O)(c1nc2cc(Cl)ccc2[nH]1)C(F)(F)C(F)(F)C(F)(F)F | 0 |
| O=S(=O)(c1nc2cc(Cl)ccc2[nH]1)C(F)(F)C(F)(F)F | 0 |
| COC(=O)c1ccc2[nH]c(S(=O)(=O)CC(F)(F)F)nc2c1 | 11 |
| Cc1ccc2[nH]c(S(=O)(=O)CC(F)(F)F)nc2c1 | 52 |
| Cc1cc2nc(S(=O)(=O)CC(F)(F)F)[nH]c2cc1C | 18 |
| O=S(=O)(CC(F)(F)F)c1nc2ccccc2[nH]1 | 52 |
| CC(C)Cc1ccc(C(C)C(=O)O)cc1 (stereo not drawn) [IBUPROFEN] | 73 |
| CCS(=O)(=O)c1nc2cc(C)ccc2[nH]1 | 17 |

test system: Rattus norvegicus; experiment: Antiinflammatory activity was evaluated for the compound in rat adjuvant arthritis model and the percent of inhibition was determined at 50 mg/kg dose administered orally; type: functional; settings: route oral; procedure, shortened: as §1

| SMILES | inhibition in vivo at 50 mg/kg [%] |
| --- | --- |
| Cc1ccc2[nH]c(S(=O)(=O)CC(F)(F)F)nc2c1 | 72 |

test system: Rattus norvegicus; experiment: Antiinflammatory activity was evaluated for the compound in rat adjuvant arthritis model and the percent of inhibition was determined at 1 mg/kg dose administered orally; settings: po, read-out: Inhibition

| SMILES | inhibition in vivo at 1 mg/kg [%] |
| --- | --- |
| COc1ccc2c(c1)c(CC(=O)O)c(C)n2C(=O)c1ccc(Cl)cc1 [INDOMETHACIN] | 69 |
